Data as given in ChEMBL document CHEMBL5724801, “EUbOPEN Chemogenomics Library - Multiplex” (2024).
Several values for one entry are separate records, joined by “and”; a condition that tells them apart may be missing. Equal values may be shown once.

Tests used:
U2OS = test: Multiplex assay against U2OS; assay type: toxicity, cell-based; conditions: human
How it was run: (§1)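 Cells were classed with CellPathfinder machine-learning gating, first as Hoechst high-intensity objects or normal cells, then (normal cells) as healthy, pyknosed or fragmented nuclei, and finally (pyknosed cells) as mitotic or apoptotic. Staining of live cells at seeding used Hoechst33342, BioTracker Green Microtubule Cytoskeleton Dye, MitoTracker Red and Annexin V Alexa Fluor 680, with imaging on a CQ1 microscope at 37°C and 5% CO2 after compound addition. Tubulin, mitochondrial-mass and membrane-permeability phenotypes are per cents of healthy-nucleus cells.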

Fibroblast = test: Multiplex assay against human fibroblast; assay type: toxicity, cell-based; how it was run: as §1
[1] = 24 h, 10 µM, compound concentration 10 uM
[2] = 48 h, 1 µM, compound concentration 1 uM
[3] = 48 h, 10 µM, compound concentration 10 uM
[4] = 12 h, 1 µM, compound concentration 1 uM
[5] = 12 h, 10 µM, compound concentration 10 uM
[6] = 24 h, 1 µM, compound concentration 1 uM

Question: Which “Population Apoptotic (%)” value (U2OS; [1]) does the source give for `Cc1c(-c2cc(-c3ccccc3Cl)no2)cnn1C1CCNCC1.Cl` here?
Answer: 38.83% and 47.71%

Question: And the “Population Fragmented Nuclei (%)” value (U2OS; [1])?
Answer: 2.56% and 6.16%

Question: And the “Population Healthy Nuclei (%)” value (U2OS; [1])?
Answer: 49.23% and 19.18%

Question: And the “Population Hoechst High Intensity Objects (%)” value (U2OS; [1])?
Answer: 0% and 0.68%

Question: What about the “Population Membrane Permeable-Phenotype (%)” value (U2OS; [1]) of the same compound?
Answer: 21.88% and 17.86%

Question: And the “Population Mitotic Cells (%)” value (U2OS; [1])?
Answer: 61.17% and 52.29%

Question: What about the “Population Normal (%)” value (U2OS; [1]) of the same compound?
Answer: 100% and 99.32%

Question: What about the “Population Pyknosed Nuclei (%)” value (U2OS; [1]) of the same compound?
Answer: 48.21% and 74.66%

Question: What about the “Population Tubulin-Different-Phenotype (%)” value (U2OS; [1]) of the same compound?
Answer: 79.17% and 60.71%

Question: And the “Total Cell Count” value (U2OS; [1])?
Answer: 390 and 147

Question: What about the “Population Apoptotic (%)” value (U2OS; [2]) of the same compound?
Answer: 42.02% and 57.78%

Question: What about the “Population Fragmented Nuclei (%)” value (U2OS; [2]) of the same compound?
Answer: 2.39% and 2.74%

Question: And the “Population Healthy Nuclei (%)” value (U2OS; [2])?
Answer: 86.66% and 84.93%

Question: What about the “Population Hoechst High Intensity Objects (%)” value (U2OS; [2]) of the same compound?
Answer: 0%

Question: And the “Population Membrane Permeable-Phenotype (%)” value (U2OS; [2])?
Answer: 1.59% and 2.58%

Question: And the “Population Mitochondria Different-Phenotype (%)” value (U2OS; [2])?
Answer: 0.11% and 7.74%

Question: And the “Population Mitotic Cells (%)” value (U2OS; [2])?
Answer: 57.98% and 42.22%

Question: And the “Population Normal (%)” value (U2OS; [2])?
Answer: 100%

Question: And the “Population Pyknosed Nuclei (%)” value (U2OS; [2])?
Answer: 10.95% and 12.33%

Question: What about the “Population Tubulin-Different-Phenotype (%)” value (U2OS; [2]) of the same compound?
Answer: 2.23% and 3.55%

Question: What about the “Total Cell Count” value (U2OS; [2]) of the same compound?
Answer: 1087 and 365

Question: What about the “Population Apoptotic (%)” value (U2OS; [3]) of the same compound?
Answer: 59.43% and 95.93%

Question: And the “Population Fragmented Nuclei (%)” value (U2OS; [3])?
Answer: 1.36% and 2.17%

Question: What about the “Population Hoechst High Intensity Objects (%)” value (U2OS; [3]) of the same compound?
Answer: 0.68% and 0%

Question: And the “Population Normal (%)” value (U2OS; [3])?
Answer: 99.32% and 100%

Question: And the “Population Pyknosed Nuclei (%)” value (U2OS; [3])?
Answer: 55.33% and 89.13%

Question: What about the “Population Tubulin-Different-Phenotype (%)” value (U2OS; [3]) of the same compound?
Answer: 49.21% and 50%

Question: What about the “Population Fragmented Nuclei (%)” value (Fibroblast; [4]) of the same compound?
Answer: 12.32% and 5.31%

Question: And the “Population Healthy Nuclei (%)” value (Fibroblast; [4])?
Answer: 58.77% and 79.2%

Question: What about the “Population Hoechst High Intensity Objects (%)” value (Fibroblast; [4]) of the same compound?
Answer: 0%

Question: And the “Population Membrane Permeable-Phenotype (%)” value (Fibroblast; [4])?
Answer: 4.03% and 3.91%

Question: And the “Population Mitochondria Different-Phenotype (%)” value (Fibroblast; [4])?
Answer: 17.74% and 8.94%

Question: What about the “Population Mitotic Cells (%)” value (Fibroblast; [4]) of the same compound?
Answer: 93.44% and 68.57%

Question: What about the “Population Normal (%)” value (Fibroblast; [4]) of the same compound?
Answer: 100%

Question: What about the “Population Pyknosed Nuclei (%)” value (Fibroblast; [4]) of the same compound?
Answer: 28.91% and 15.49%

Question: What about the “Population Tubulin-Different-Phenotype (%)” value (Fibroblast; [4]) of the same compound?
Answer: 32.26% and 22.91%

Question: And the “Total Cell Count” value (Fibroblast; [4])?
Answer: 211 and 226

Question: What about the “Population Apoptotic (%)” value (Fibroblast; [5]) of the same compound?
Answer: 18.52% and 39.56%

Question: And the “Population Fragmented Nuclei (%)” value (Fibroblast; [5])?
Answer: 8.72% and 4.05%

Question: What about the “Population Healthy Nuclei (%)” value (Fibroblast; [5]) of the same compound?
Answer: 41.74% and 54.95%

Question: And the “Population Hoechst High Intensity Objects (%)” value (Fibroblast; [5])?
Answer: 0%

Question: And the “Population Membrane Permeable-Phenotype (%)” value (Fibroblast; [5])?
Answer: 10.99% and 13.93%

Question: And the “Population Mitochondria Different-Phenotype (%)” value (Fibroblast; [5])?
Answer: 46.15% and 28.69%

Question: And the “Population Mitotic Cells (%)” value (Fibroblast; [5])?
Answer: 81.48% and 60.44%

Question: What about the “Population Normal (%)” value (Fibroblast; [5]) of the same compound?
Answer: 100%

Question: What about the “Population Pyknosed Nuclei (%)” value (Fibroblast; [5]) of the same compound?
Answer: 49.54% and 40.99%

Question: And the “Population Tubulin-Different-Phenotype (%)” value (Fibroblast; [5])?
Answer: 73.63% and 83.61%

Question: And the “Total Cell Count” value (Fibroblast; [5])?
Answer: 218 and 222

Question: What about the “Population Apoptotic (%)” value (Fibroblast; [6]) of the same compound?
Answer: 8% and 20.83%

Question: And the “Population Fragmented Nuclei (%)” value (Fibroblast; [6])?
Answer: 12.4% and 7.5%

Question: What about the “Population Healthy Nuclei (%)” value (Fibroblast; [6]) of the same compound?
Answer: 67.6% and 82.5%

Question: And the “Population Hoechst High Intensity Objects (%)” value (Fibroblast; [6])?
Answer: 0%

Question: What about the “Population Membrane Permeable-Phenotype (%)” value (Fibroblast; [6]) of the same compound?
Answer: 4.73% and 1.01%

Question: And the “Population Mitochondria Different-Phenotype (%)” value (Fibroblast; [6])?
Answer: 7.69% and 3.54%

Question: And the “Population Mitotic Cells (%)” value (Fibroblast; [6])?
Answer: 92% and 79.17%

Question: What about the “Population Normal (%)” value (Fibroblast; [6]) of the same compound?
Answer: 100%

Question: What about the “Population Pyknosed Nuclei (%)” value (Fibroblast; [6]) of the same compound?
Answer: 20% and 10%

Question: What about the “Population Tubulin-Different-Phenotype (%)” value (Fibroblast; [6]) of the same compound?
Answer: 33.73% and 29.8%

Question: And the “Total Cell Count” value (Fibroblast; [6])?
Answer: 250 and 240

Question: And the “Population Apoptotic (%)” value (Fibroblast; [1])?
Answer: 36.97% and 65.81%

Question: And the “Population Fragmented Nuclei (%)” value (Fibroblast; [1])?
Answer: 10.44% and 3.51%

Question: What about the “Population Healthy Nuclei (%)” value (Fibroblast; [1]) of the same compound?
Answer: 24.18% and 28.07%

Question: What about the “Population Hoechst High Intensity Objects (%)” value (Fibroblast; [1]) of the same compound?
Answer: 0%

Question: What about the “Population Membrane Permeable-Phenotype (%)” value (Fibroblast; [1]) of the same compound?
Answer: 25% and 20.83%

Question: What about the “Population Mitochondria Different-Phenotype (%)” value (Fibroblast; [1]) of the same compound?
Answer: 63.64% and 60.42%

Question: And the “Population Mitotic Cells (%)” value (Fibroblast; [1])?
Answer: 63.03% and 34.19%

Question: And the “Population Normal (%)” value (Fibroblast; [1])?
Answer: 100%

Question: What about the “Population Pyknosed Nuclei (%)” value (Fibroblast; [1]) of the same compound?
Answer: 65.38% and 68.42%

Question: And the “Population Tubulin-Different-Phenotype (%)” value (Fibroblast; [1])?
Answer: 72.73% and 68.75%

Question: And the “Total Cell Count” value (Fibroblast; [1])?
Answer: 182 and 171

Question: What about the “Population Apoptotic (%)” value (Fibroblast; [2]) of the same compound?
Answer: 25% and 11.11%

Question: And the “Population Fragmented Nuclei (%)” value (Fibroblast; [2])?
Answer: 10.69% and 10.92%

Question: What about the “Population Healthy Nuclei (%)” value (Fibroblast; [2]) of the same compound?
Answer: 83.79% and 85.92%

Question: And the “Population Hoechst High Intensity Objects (%)” value (Fibroblast; [2])?
Answer: 0%

Question: And the “Population Membrane Permeable-Phenotype (%)” value (Fibroblast; [2])?
Answer: 4.12% and 11.48%

Question: What about the “Population Mitochondria Different-Phenotype (%)” value (Fibroblast; [2]) of the same compound?
Answer: 9.05% and 0.82%

Question: What about the “Population Mitotic Cells (%)” value (Fibroblast; [2]) of the same compound?
Answer: 75% and 88.89%

Question: And the “Population Normal (%)” value (Fibroblast; [2])?
Answer: 100%

Question: What about the “Population Pyknosed Nuclei (%)” value (Fibroblast; [2]) of the same compound?
Answer: 5.52% and 3.17%

Question: And the “Population Tubulin-Different-Phenotype (%)” value (Fibroblast; [2])?
Answer: 31.28% and 31.15%

Question: And the “Total Cell Count” value (Fibroblast; [2])?
Answer: 290 and 284

Question: And the “Population Apoptotic (%)” value (Fibroblast; [3])?
Answer: 53.41% and 92.06%

Question: And the “Population Fragmented Nuclei (%)” value (Fibroblast; [3])?
Answer: 14.67% and 6.71%

Question: What about the “Population Healthy Nuclei (%)” value (Fibroblast; [3]) of the same compound?
Answer: 37.5% and 51.01%

Question: And the “Population Hoechst High Intensity Objects (%)” value (Fibroblast; [3])?
Answer: 0%

Question: And the “Population Mitochondria Different-Phenotype (%)” value (Fibroblast; [3])?
Answer: 43.48% and 21.05%

Question: And the “Population Normal (%)” value (Fibroblast; [3])?
Answer: 100%

Question: What about the “Population Pyknosed Nuclei (%)” value (Fibroblast; [3]) of the same compound?
Answer: 47.83% and 42.28%

Question: What about the “Population Tubulin-Different-Phenotype (%)” value (Fibroblast; [3]) of the same compound?
Answer: 15.94% and 32.89%

Question: And the “Total Cell Count” value (Fibroblast; [3])?
Answer: 184 and 149
